Measured values: ChEMBL document CHEMBL1268946, “Discovery of 2-substituted benzoxazole carboxamides as 5-HT3 receptor antagonists” (Bioorg Med Chem Lett, 2010)
The source made the active and inactive calls. No cut-off for these calls is given here.

What was measured:
[1] = biological target: T1, 5-hydroxytryptamine receptor 3A (Homo sapiens, UniProt P46098); assay: Binding affinity to human HT3A receptor
T1 sequence (P46098 whole entry): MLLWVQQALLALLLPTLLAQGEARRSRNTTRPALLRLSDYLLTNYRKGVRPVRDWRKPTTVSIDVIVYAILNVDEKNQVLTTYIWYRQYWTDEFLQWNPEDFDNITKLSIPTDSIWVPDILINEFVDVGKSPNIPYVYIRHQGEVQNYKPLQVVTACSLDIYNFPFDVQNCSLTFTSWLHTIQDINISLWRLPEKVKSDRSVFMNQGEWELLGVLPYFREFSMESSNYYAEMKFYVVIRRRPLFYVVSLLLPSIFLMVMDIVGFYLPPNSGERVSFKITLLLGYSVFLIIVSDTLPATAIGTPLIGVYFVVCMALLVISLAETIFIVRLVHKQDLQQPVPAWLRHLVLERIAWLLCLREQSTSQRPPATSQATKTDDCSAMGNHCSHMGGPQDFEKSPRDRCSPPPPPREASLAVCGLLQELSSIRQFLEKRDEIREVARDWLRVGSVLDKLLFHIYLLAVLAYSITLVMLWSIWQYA

[2] = Inhibition of human CYP450; format: ADME
Mus musculus [3] = species on record: Mus musculus; settings: 0.56 mg/kg
[4] = Intrinsic clearance in human liver microsomes; format: ADME, Microsome
Mus musculus [5] = assay: Cardioprotective effect in po dosed mouse assessed as inhibition of 5-HT-induced bradycardia administered 1 hr prior to 5-HT challenge; format: functional
Summary of the method: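 Murine von Bezold–Jarisch reflex assay. Test agents were given orally 1 h before a 0.1 mg/kg 5-HT challenge. Read-out was block of 5-HT-induced transient bradycardia.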

[6] = biological target: Voltage-gated inwardly rectifying potassium channel KCNH2 (Homo sapiens, UniProt Q12809); assay: Inhibition of human ERG expressed in HEK cells by patch clamp technique
Voltage-gated inwardly rectifying potassium channel KCNH2, sequence (Q12809 whole entry): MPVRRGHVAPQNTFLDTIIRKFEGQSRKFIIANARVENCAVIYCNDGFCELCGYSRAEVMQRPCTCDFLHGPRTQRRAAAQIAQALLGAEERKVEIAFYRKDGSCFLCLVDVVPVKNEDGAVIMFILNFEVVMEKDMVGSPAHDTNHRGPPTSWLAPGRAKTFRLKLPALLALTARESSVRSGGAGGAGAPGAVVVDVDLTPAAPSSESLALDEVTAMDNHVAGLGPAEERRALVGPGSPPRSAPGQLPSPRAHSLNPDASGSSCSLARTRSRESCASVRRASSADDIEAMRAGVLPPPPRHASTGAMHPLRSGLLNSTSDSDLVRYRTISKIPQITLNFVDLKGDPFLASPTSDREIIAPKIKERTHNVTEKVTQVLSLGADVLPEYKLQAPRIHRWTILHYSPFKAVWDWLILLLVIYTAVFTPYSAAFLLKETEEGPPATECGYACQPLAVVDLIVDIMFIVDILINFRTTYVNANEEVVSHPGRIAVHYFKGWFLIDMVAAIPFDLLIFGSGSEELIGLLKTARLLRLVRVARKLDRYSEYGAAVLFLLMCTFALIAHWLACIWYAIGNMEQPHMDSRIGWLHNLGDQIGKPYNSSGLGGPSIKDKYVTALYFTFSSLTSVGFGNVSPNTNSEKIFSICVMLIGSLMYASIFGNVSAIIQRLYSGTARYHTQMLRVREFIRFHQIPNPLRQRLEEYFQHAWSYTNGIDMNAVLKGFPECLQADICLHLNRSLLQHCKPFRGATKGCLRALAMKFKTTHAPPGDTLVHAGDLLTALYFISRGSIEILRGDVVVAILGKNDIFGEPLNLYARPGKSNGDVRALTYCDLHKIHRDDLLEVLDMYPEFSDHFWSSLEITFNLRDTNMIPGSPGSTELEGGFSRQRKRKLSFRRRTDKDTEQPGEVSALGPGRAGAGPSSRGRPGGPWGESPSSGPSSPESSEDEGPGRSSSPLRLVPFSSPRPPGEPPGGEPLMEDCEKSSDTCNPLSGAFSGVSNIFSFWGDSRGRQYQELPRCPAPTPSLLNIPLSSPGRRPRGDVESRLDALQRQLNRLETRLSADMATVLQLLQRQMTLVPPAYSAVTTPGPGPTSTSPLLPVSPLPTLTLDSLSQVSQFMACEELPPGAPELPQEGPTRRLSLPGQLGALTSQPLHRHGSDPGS

Cytochrome P450 3A4 = Cytochrome P450 3A4 (Homo sapiens, UniProt P08684); assay: Inhibition of human CYP3A4; format: ADME
Cytochrome P450 3A4, sequence (P08684 whole entry): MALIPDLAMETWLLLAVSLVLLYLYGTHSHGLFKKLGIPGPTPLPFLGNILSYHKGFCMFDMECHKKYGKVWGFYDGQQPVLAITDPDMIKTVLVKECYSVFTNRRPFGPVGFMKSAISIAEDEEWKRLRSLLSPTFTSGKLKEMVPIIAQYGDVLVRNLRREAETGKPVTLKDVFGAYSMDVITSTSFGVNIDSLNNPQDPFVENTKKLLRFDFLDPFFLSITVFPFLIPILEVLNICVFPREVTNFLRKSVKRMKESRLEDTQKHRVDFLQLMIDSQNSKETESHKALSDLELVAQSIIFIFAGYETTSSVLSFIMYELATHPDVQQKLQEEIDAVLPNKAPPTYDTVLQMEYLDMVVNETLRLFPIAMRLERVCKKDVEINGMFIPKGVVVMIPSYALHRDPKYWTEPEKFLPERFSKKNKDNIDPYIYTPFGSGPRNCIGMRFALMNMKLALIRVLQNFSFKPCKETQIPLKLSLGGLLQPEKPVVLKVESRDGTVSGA

[7] = Bioavailability in rat at 10 mg/kg, po or 1 mg/kg, iv; format: ADME, organism-based; settings: in vivo
Mus musculus [8] = species on record: Mus musculus; settings: 1.9 mg/kg
Cytochrome P450 2C19 = Cytochrome P450 2C19 (Homo sapiens, UniProt P33261); assay: Inhibition of human CYP2C19; format: ADME
Cytochrome P450 2C19, sequence (P33261 whole entry): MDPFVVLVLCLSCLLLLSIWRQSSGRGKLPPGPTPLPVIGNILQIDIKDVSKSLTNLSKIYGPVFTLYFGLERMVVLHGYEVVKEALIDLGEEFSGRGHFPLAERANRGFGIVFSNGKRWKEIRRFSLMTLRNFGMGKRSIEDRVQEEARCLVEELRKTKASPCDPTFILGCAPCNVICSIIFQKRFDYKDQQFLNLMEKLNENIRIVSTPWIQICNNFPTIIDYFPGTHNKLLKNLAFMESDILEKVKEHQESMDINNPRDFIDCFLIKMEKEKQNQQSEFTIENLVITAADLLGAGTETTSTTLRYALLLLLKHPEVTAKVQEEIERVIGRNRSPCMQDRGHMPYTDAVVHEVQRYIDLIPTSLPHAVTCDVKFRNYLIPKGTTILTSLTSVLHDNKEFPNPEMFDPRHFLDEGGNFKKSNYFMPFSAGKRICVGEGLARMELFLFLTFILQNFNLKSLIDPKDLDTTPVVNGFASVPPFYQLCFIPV

Homo sapiens = species on record: Homo sapiens; assay: Inhibition of human nicotinic acetylcholine receptor at 1 uM
Summary of the method: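 Single-concentration screen at 1 µM within a 68-membered off-target receptor panel; inhibition above 50% counted as significant.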

SMILES	Ki [1] [nM]	microsomal CLint [4] [µL/min/mg]	also measured
CN1[C@@H]2CCC[C@H]1C[C@H](NC(=O)c1cccc3oc(-c4ccc(F)cc4)nc13)C2	16.3	–	–
COc1ccc(-c2nc3cccc(C(=O)N[C@@H]4C[C@H]5CCC[C@@H](C4)N5C)c3o2)cc1	58.5	–	–
C[C@@H]1CNC[C@@H](C)N1c1nc2c(C(=O)N[C@@H]3C[C@H]4CCC[C@@H](C3)N4C)cccc2o1	59.4	–	–
CN1[C@@H]2CCC[C@H]1C[C@H](NC(=O)c1cccc3nc(-c4ccc(Cl)cc4)oc13)C2	73.8	–	–
CCNc1nc2c(C(=O)N[C@@H]3CN4CCC3CC4)cccc2o1	36.4	–	–
CN1[C@@H]2CCC[C@H]1C[C@H](NC(=O)c1cccc3oc(N4CCOC[C@@H]4C(C)(C)C)nc13)C2	2	–	–
CN1[C@@H]2CCC[C@H]1C[C@H](NC(=O)c1cccc3oc(-c4ccc(Cl)cc4)nc13)C2	18	–	–
C[C@@H]1CNC[C@H](C)N1c1nc2c(C(=O)N[C@@H]3C[C@H]4CCC[C@@H](C3)N4C)cccc2o1	37.3	–	–
CN1[C@@H]2CCC[C@H]1C[C@H](NC(=O)c1cccc3oc(-c4ccccc4)nc13)C2	15.1	–	–
CNc1nc2c(C(=O)N[C@@H]3CN4CCC3CC4)cccc2o1	36.4	–	–
Nc1nc2c(C(=O)N[C@@H]3CN4CCC3CC4)cc(Cl)cc2o1	4.7	3	IC50 [2]: > 30000 nM; inhibition (Mus musculus [3]): Active; ED50 (Mus musculus [5]): 0.4 mg/kg; IC50 [6]: 4800 nM
O=C(N[C@@H]1CN2CCC1CC2)c1cccc2oc(C3CC3)nc12	32.7	4.5	IC50 (Cytochrome P450 3A4): > 100000 nM; bioavailability [7]: 13%; IC50 [6]: 700 nM
C[C@H]1COC[C@H](C)N1c1nc2c(C(=O)N[C@@H]3C[C@H]4CCC[C@@H](C3)N4C)cccc2o1	0.6	–	–
Cc1[nH]cnc1CN1CCc2c(c3ccccc3n2C)C1=O [ALOSETRON]	–	3	bioavailability [7]: 100%; ED50 (Mus musculus [5]): 0.02 mg/kg
CC(C)N(C)c1nc2c(C(=O)N[C@@H]3CN4CCC3CC4)cccc2o1	66.5	–	–
CN1[C@@H]2CCC[C@H]1C[C@H](NC(=O)c1cccc3nc(-c4ccccc4)oc13)C2	40.4	–	–
C[C@H]1CNC[C@H](C)N1c1nc2c(C(=O)N[C@@H]3C[C@H]4CCC[C@@H](C3)N4C)cccc2o1	2.4	< 2	inhibition (Mus musculus [8]): Active; IC50 (Cytochrome P450 2C19): 1400 nM; ED50 (Mus musculus [5]): 0.85 mg/kg; IC50 [6]: 6400 nM
CC[C@H]1COCCN1c1nc2c(C(=O)N[C@@H]3C[C@H]4CCC[C@@H](C3)N4C)cccc2o1	4.6	–	–

SMILES	Ki [1] [nM]	microsomal CLint [4] [µL/min/mg]	also measured
CCN(CC)c1nc2c(C(=O)N[C@@H]3CN4CCC3CC4)cccc2o1	12.4	–	–
CN1[C@@H]2CCC[C@H]1C[C@H](NC(=O)c1cccc3oc(N4CCNCC4)nc13)C2	72.2	–	–
COc1ccccc1-c1nc2c(C(=O)N[C@@H]3CN4CCC3CC4)cccc2o1	47.3	10.1	IC50 (Cytochrome P450 3A4): > 50000 nM; bioavailability [7]: 100%; IC50 [6]: 200 nM
CN1[C@@H]2CCC[C@H]1C[C@H](NC(=O)c1cccc3oc(N4CCOCC4)nc13)C2	40	1	IC50 (Cytochrome P450 3A4): > 50000 nM; bioavailability [7]: 35%; IC50 [6]: 1400 nM; inhibition (Homo sapiens): > 50%
CC[C@H]1COC[C@H](C)N1c1nc2c(C(=O)N[C@@H]3C[C@H]4CCC[C@@H](C3)N4C)cccc2o1	1	–	–
CN1[C@@H]2CCC[C@H]1C[C@H](NC(=O)c1cccc3oc(C4CC4)nc13)C2	8.3	23.5	IC50 (Cytochrome P450 3A4): > 50000 nM; bioavailability [7]: 32%
Nc1nc2c(C(=O)N[C@@H]3CN4CCC3CC4)cccc2o1	13.8	< 2	IC50 [2]: > 100000 nM; ED50 (Mus musculus [5]): 1.08 mg/kg
COc1ccc(-c2nc3c(C(=O)N[C@@H]4C[C@H]5CCC[C@@H](C4)N5C)cccc3o2)cc1	18.8	–	–
CN1[C@@H]2CCC[C@H]1C[C@H](NC(=O)c1cccc3nc(-c4ccc(F)cc4)oc13)C2	94.9	–	–
C[C@@H]1CN(c2nc3c(C(=O)N[C@@H]4C[C@H]5CCC[C@@H](C4)N5C)cccc3o2)C[C@H](C)O1	35.3	–	–
CC(C)C[C@H]1COCCN1c1nc2c(C(=O)N[C@@H]3C[C@H]4CCC[C@@H](C3)N4C)cccc2o1	3.5	–	–
O=C(N[C@@H]1CN2CCC1CC2)c1cccc2oc(N3CCOCC3)nc12	–	0.6	IC50 (Cytochrome P450 3A4): > 100000 nM; bioavailability [7]: 100%; IC50 [6]: 3200 nM
C[C@H]1CNCCN1c1nc2c(C(=O)N[C@@H]3C[C@H]4CCC[C@@H](C3)N4C)cccc2o1	16.5	–	–
COc1ccccc1-c1nc2c(C(=O)N[C@@H]3C[C@H]4CCC[C@@H](C3)N4C)cccc2o1	14.9	2.8	IC50 (Cytochrome P450 3A4): 1100 nM; bioavailability [7]: 44%; IC50 [6]: 400 nM
CC(C)[C@H]1COCCN1c1nc2c(C(=O)N[C@@H]3C[C@H]4CCC[C@@H](C3)N4C)cccc2o1	5	–	–
Cc1nccn1CC1CCc2c(c3ccccc3n2C)C1=O (stereo not given) [ONDANSETRON]	–	5.8	bioavailability [7]: 21%; ED50 (Mus musculus [5]): 0.54 mg/kg
CCC[C@H]1COCCN1c1nc2c(C(=O)N[C@@H]3C[C@H]4CCC[C@@H](C3)N4C)cccc2o1	3.9	–	–
